# Screening results from PubChem BioAssay.
# Beta2AR agonist: beta2AR agonists driving receptor internalization, primary screen, cell-based, FAP fluorogen, flow cytometry | Beta-2 adrenergic receptor (Homo sapiens), P07550 | response, % (test concentration not listed) | Am2.2-beta2AR cells | 340,000 compounds, 0.43% hits | AID 504454, 2011;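 active = response above a set limit, near 3 SD of response in nonfluorescent compounds, cut at about 42% in these data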
# Hep lipid drop: inhibitors of hepatocyte lipid droplet formation, primary screen, imaging, high-throughput imaging, BODIPY stain | AML12 mouse hepatocytes, oleate lipid droplets | inhibition, % at 6.5 µM | 240,000 compounds, 0.4% hits;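 active = lipid droplet intensity inhibited by at least 50%, with more than 500 cells counted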
#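 Assay system: AML12 mouse liver cells | Compound dosing: One dose, 6.5 µM compound | Read-out basis: Droplet intensity reduction, % inhibition | Measured by: Fluorescence imaging, 20x objective, two fields per well | Schedule: Overnight treatment with compound plus oleate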
# Arr AP2 block: inhibitors of beta-arrestin/AP2 binding, primary screen, biochemical, GPCR trafficking, flow cytometry. 340,000 compounds, 0.31% hits. FITC-arrestin peptide / GST-AP2 beads; AP2 beta2 appendage carries R879A mutation. beta-arrestin 1 C-terminal peptide binding to AP2 beta2-adaptin appendage (human). inhibition, % at 10 µM;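 active = inhibition above a set limit, near 3 SD of compounds lacking own fluorescence, cut at about 54% in these data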
#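 Material – GST-tagged AP2 beta2-adaptin appendage (R879A) on 4 µm glutathione beads · Probe or stimulus – fluorescein-tagged arrestin peptide at 50 nM final · Timing – 12 min plus 1 h, RT · Detection – bead flow cytometry, FITC channel · Read-out basis – inhibition as reduced fluorescein signal on beads, percent · Medium – PBS plus Tween 20 (0.05%) and BSA (0.1%)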
# GRK2 aptamer HTS: compounds blocking aptamer binding on GRK2 – biochemical, human GRK2, bead flow cytometry, HTS, primary screen; FAM-aptamer displacement from GRK2; Beta-adrenergic receptor kinase 1 (Homo sapiens), P25098; 330,000 compounds, 0.59% hits; AID 488847, 2010; inhibition of aptamer binding, % at 10 µM;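 active = inhibition of aptamer binding above 40%, roughly 3 SD of noise, on plates passing a quality check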;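 also: median bead fluorescence of bound FAM aptamer so fluorescent compounds give negative values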
# Target sequence (P25098 whole entry, looked up): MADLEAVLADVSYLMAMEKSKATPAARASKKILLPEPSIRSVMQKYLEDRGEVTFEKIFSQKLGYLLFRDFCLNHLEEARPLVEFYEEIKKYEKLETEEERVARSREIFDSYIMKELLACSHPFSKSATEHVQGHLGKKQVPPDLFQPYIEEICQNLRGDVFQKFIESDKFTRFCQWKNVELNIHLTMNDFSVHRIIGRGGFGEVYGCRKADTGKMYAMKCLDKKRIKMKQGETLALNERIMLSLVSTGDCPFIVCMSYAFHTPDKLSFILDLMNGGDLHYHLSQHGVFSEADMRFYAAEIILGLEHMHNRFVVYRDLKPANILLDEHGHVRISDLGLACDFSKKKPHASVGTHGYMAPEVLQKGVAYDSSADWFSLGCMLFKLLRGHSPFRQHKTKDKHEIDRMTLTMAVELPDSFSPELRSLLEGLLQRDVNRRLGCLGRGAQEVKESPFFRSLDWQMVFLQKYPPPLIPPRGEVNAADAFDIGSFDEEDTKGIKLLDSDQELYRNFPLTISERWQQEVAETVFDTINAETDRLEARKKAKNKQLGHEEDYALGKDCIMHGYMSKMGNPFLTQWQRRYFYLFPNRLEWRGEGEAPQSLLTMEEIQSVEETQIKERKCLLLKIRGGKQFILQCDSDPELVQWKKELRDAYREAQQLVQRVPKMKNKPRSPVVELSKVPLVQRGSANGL
# TAG inh: inhibitors of triacylglycerol accumulation, primary screen, cell-based, uHTS, fluorescence, H9c2; H9c2 cells, Nile Red lipid (TAG) fluorescence; cells loaded with 200 µM oleic acid; inhibition, % at 12.5 µM; 230,000 compounds, 0.66% hits; AID 651582, 2012;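 active = pattern-corrected inhibition of lipid staining of at least 50% with the nuclear-stain viability signal not falling by more than 50%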
# NTR1 ag: agonists of human NTR1, primary screen, imaging, U2OS cells, beta-arrestin-GFP, high content | activation, % at 20 µM | Neurotensin receptor type 1 (Homo sapiens), P30989 | AID 493036, 2011 | 330,000 compounds, 0.17% hits | NTR1-U2OS beta-arrestin-GFP spot imaging, agonist mode;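 active = activation at or above 40% of the spot to cytoplasm intensity ratio, with at least 20 cells analyzed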
# Arr AP2 CP1: inhibitors of arrestin peptide binding to AP2, confirmation, biochemical, cherry pick 1, flow cytometry beads | shares compounds with Arr AP2 block | GST-AP2 beads, FITC arrestin peptide binding; GST-fused beta2-adaptin appendage, R879A mutant | inhibition, % at 10 µM | 1,300 compounds, 2% hits | AID 504908, 2011;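 active = inhibition above a set limit, roughly 3 SD of non-fluorescent compound noise, cut at about 38% in these data; inactive = inhibition at or below that limit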;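 also: loss of bead fluorescence from 50 nM FITC arrestin peptide bound to appendage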
# GST GSH counter: GST-fluorescein capture on glutathione beads, confirmation, artefact control for arrestin-AP2 inhibitor project, biochemical, cherry pick 1, flow cytometry; GST-fluorescein binding to GSH beads, fluorescence, counter-screen; AID 588338, 2011; shares compounds with Arr AP2 block; inhibition, % at 10 µM; 1,300 compounds, 2% hits;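 active = inhibition above 50%, about 3 SD of the inhibition seen with non-fluorescent compounds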;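 also: fluorescein maleimide labelled GST captured on 4 micron glutathione beads; higher means more loss of bead fluorescence from quenching or blocked binding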
# A number is an active result; – = inactive; · = no result shown. Rows were chosen to be rich in hits. Some 2% of all compounds tested hit in one or more screens of this group.
SMILES,Beta2AR agonist,Hep lipid drop,Arr AP2 block,GRK2 aptamer HTS,TAG inh,NTR1 ag,Arr AP2 CP1,GST GSH counter
O=C(COC(=O)COc1ccc(Br)cc1)NC1CCCC1,–,·,–,–,–,–,·,·
CN1CCN(C(=O)c2ccc(NS(=O)(=O)c3cccc([N+](=O)[O-])c3)cc2)CC1,–,·,–,·,–,–,·,·
O=C1C2C3C=CC(c4ccccc4)(C2C(=O)N1c1cccc(Cl)c1)C1C(=O)N(c2cccc(Cl)c2)C(=O)C31 (configuration not stated),–,–,60.5,–,·,–,–,–
CC(=O)c1cccc(Nc2nc(-c3sc(N)nc3C)cs2)c1,–,–,–,–,–,–,·,·
COc1cc2c(cc1NC(=O)CSc1ccc(Cl)cc1)oc1ccccc12,–,–,–,–,–,–,–,–
O=[N+]([O-])c1ccc(/C=C/c2ccc3cccc(O)c3n2)cc1,–,·,56.6,–,·,–,–,–
O=C(NCC1CCCO1)c1ccc(-c2ccccc2Cl)o1 (configuration not stated),–,·,62.2,–,–,–,–,–
COc1ccc(-c2noc(CN(C(=O)c3ccc4c(c3)OCO4)C(C)C)n2)cc1OC,–,·,59.7,–,–,–,–,–
CC[C@]12c3[nH]c4cc(-c5ccco5)ccc4c3CCN1C(=O)[C@@H](CC(=O)NCCN1CCOCC1)C[C@@H]2C(=O)N1CCN(C(=O)c2ccco2)CC1,–,·,–,–,–,–,·,·
Cc1ccc(NC(=S)N2CCC(NC(=O)c3ccc(F)cc3)CC2)cc1C,–,–,–,–,·,–,·,·
CC(C)C(=O)OCC(=O)Nc1ccc(N=Nc2ccccc2)cc1,–,–,55.9,–,·,·,–,–
O=C1N/C(=C/c2cccn2-c2ccc(F)cc2)C(=O)N1Cc1ccccc1F,–,–,105,–,·,–,–,–
CCOc1ncccc1C(=O)Nc1cc(S(=O)(=O)N2CCCCC2)ccc1C,–,·,–,–,–,–,–,–
Cc1cc(NC(=O)c2ccc(F)cc2F)n(-c2nc3ccccc3[nH]2)n1,–,·,–,–,·,–,–,–
CCc1ccc(CN2CCN(S(=O)(=O)Cc3ccccc3)CC2)cc1,–,–,–,–,–,–,·,·
CCOc1ncccc1C(=O)Nc1cc(S(=O)(=O)N2CCOCC2)ccc1OCC(F)(F)F,–,·,–,–,–,–,–,–
Cc1ccc(OCC(=O)Nc2ccc3c(c2)nc(CCN2CCN(c4ccccn4)CC2)n3C)cc1,·,·,·,·,–,·,·,·
CCOC(=O)N1CCN(Cc2c(F)cccc2Cl)CC1,–,·,–,–,·,–,·,·
CCCN1CCN(C(=O)Cn2nc(C)n3c(cc4c(OC)cccc43)c2=O)CC1,–,·,–,·,·,·,·,·
O=C(Nc1ccc2c(c1)OCCO2)C1CCCN1C(=O)Nc1ccc(F)cc1 (configuration not stated),–,–,–,–,·,–,·,·
O=C(Nc1ccc(F)cc1)Nc1cnccn1,–,–,–,–,–,–,–,–
CN1CCN(c2ccc(NC(=O)c3ccc([N+](=O)[O-])o3)cc2Cl)CC1,–,–,–,–,·,–,·,·
COc1ccc(CN2CCN(C(=O)c3ccc(S(=O)(=O)NCc4ccco4)cc3)CC2)cc1,–,·,–,·,–,–,–,–
Cc1ccc(NS(=O)(=O)c2ccc3c(c2)OCCCO3)cc1S(=O)(=O)N1CCOCC1,–,·,58,–,–,–,–,–
NNC(=O)c1cc(O)c(O)c(O)c1,–,–,–,–,·,–,–,–
SMILES,Beta2AR agonist,Hep lipid drop,Arr AP2 block,GRK2 aptamer HTS,TAG inh,NTR1 ag,Arr AP2 CP1,GST GSH counter
Nc1ncc(-n2cncn2)c(-c2ccc(Cl)cc2)n1,–,–,55.6,–,–,–,–,–
COc1ccccc1CC(=O)Nc1cc2oc3ccccc3c2cc1OC,–,·,54.2,–,·,–,–,–
O=C(C[C@H]1C[C@H](C(=O)N2CCCCC2)[C@@]2(CCc3ccccc3)c3[nH]c4cc(-c5ccco5)ccc4c3CCN2C1=O)NCc1ccco1,–,·,–,–,–,–,·,·
O=[N+]([O-])c1ccc(CNc2cccc(Cl)c2)s1,–,–,60,–,·,–,–,–
CN(C)c1ccc(/C=N/N(CCC#N)C2=NS(=O)(=O)c3ccccc32)cc1,–,–,–,–,·,–,·,·
COc1cc(/C=N/NC(=O)c2nc(-c3ccccc3)n(-c3ccccc3)n2)ccc1O,–,–,–,–,·,–,·,·
Cc1cccc(NC(=O)Nc2cnccn2)c1,–,–,–,–,·,–,–,–
CCn1c(=O)n(CC)c2cc(N3CCCC3)c(NC(=O)c3c(F)cccc3F)cc21,–,–,–,–,·,–,–,–
CC(C)CNC(=O)C1(C)CCCN1C(=O)c1cc2ccccc2s1 (configuration not stated),·,·,·,·,–,·,·,·
NC(CCc1ccccc1)c1csc(NC(=O)Nc2ccccc2Oc2ccccc2)n1 (configuration not stated),·,·,·,·,–,·,·,·
Cc1ccc(C2CC(=O)N3CN(Cc4ccco4)CSC3=C2C#N)cc1 (configuration not stated),–,·,–,–,·,–,·,·
Nc1nc(NCc2ccccc2)nc(NCCO)c1[N+](=O)[O-],–,–,56,–,–,–,–,–
C=CCn1c(SCC(=O)Nc2cc(C)on2)nnc1-c1ccncc1,·,·,·,·,–,·,·,·
O=C(COC(=O)c1cccc(O)c1)Nc1ccc(S(=O)(=O)N2CCOCC2)cc1,–,·,–,–,–,–,·,·
O=C1C(Cl)=C(N2CCCCC2)C(=O)C(Cl)=C1c1cnc(N2CCCCC2)s1,–,–,98.1,·,·,–,67.6,–
O=C(Nc1ccc2nc(-c3ccco3)c(-c3ccco3)nc2c1)NC1CC1,–,–,58,·,–,–,–,–
